Series [1] in a line: folding enthalpy; higher = less favourable; fluorescence melt of hairpins on a sequencing array, two-state fit. The settings on record: sodium 0.088 M. In a few lines:
(§1)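 Folding enthalpy and melting temperature come from bootstrapped two-state fits to Cy3 fluorescence of library hairpins carrying annealed Cy3 and quencher oligos on a sequenced MiSeq flow cell. Imaging was done in 50 mM Na-HEPES pH 8.0, 25 mM NaCl, stepping by 2.5 °C up to 60 °C, and signals were normalised to pre-quench Cy3 and to control constructs. Results of four replicates were combined by inverse variance, and fitted temperatures were raised by 9.35 °C to match UV melts.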

Series [2] is described as follows: melting temperature; fluorescence melt of hairpins on a sequencing array, two-state fit, raised by 9.35 °C to match UV melts. The settings on record: sodium 0.088 M. In a few lines:
as §1

With GCTCCGCGAAAGCGAGC (((.(((....)))))), in series [1], the folding enthalpy is -20.6 kcal/mol. Further, the Tm in series [2] was found to be 61.7 °C.

In the case of GCCAAACCGAAAGGTGGC (((..(((....)))))), in series [1], the folding enthalpy was -32 kcal/mol. Also, in series [2], the Tm is 55.4 °C.

In the case of GCTTGTGGAAACACAGGC ((.((((....)))).)), the folding enthalpy in series [1] is -27.2 kcal/mol. Also, the Tm in series [2] came out at 52 °C.

For the sequence GCTTCAGCGAAAGCTAGC (((..(((....)))))), in series [1], the folding enthalpy was -9.89 kcal/mol. In addition, in series [2], the Tm came to 41.2 °C.

With TCCGAGAAATCGGA (((((....))))), the folding enthalpy in series [1] was -19.6 kcal/mol. Moreover, the Tm in series [2] stood at 46.4 °C.

As to GCGAATTTTCGC ((((....)))), in series [1], the folding enthalpy is -29.5 kcal/mol. Moreover, the Tm in series [2] turned out to be 53.2 °C.

Regarding GCTGACGAAAGTCGCAGC ((((((....)))..))), the folding enthalpy in series [1] is -16.7 kcal/mol. Moreover, the Tm in series [2] was 49.5 °C.

With GCGAGCGAAAGCTCTCGC ((((((....)))..))), the folding enthalpy in series [1] was -17.4 kcal/mol. For the same sequence, the Tm in series [2] turned out to be 52.3 °C.

Take GGGTAAGGAAACTCACCC ((((.((....)).)))): the folding enthalpy in series [1] was -28.4 kcal/mol. In series [2], the Tm was 36.8 °C.

On to GAGTTACGAAAGTATCTC (((.(((....))).))), for which the folding enthalpy in series [1] was -26 kcal/mol. In addition, the Tm in series [2] is 41.4 °C.

In the case of GTCCAGGGAAACCTGGGC (.(((((....))))).), the folding enthalpy in series [1] was -33.1 kcal/mol. Besides, in series [2], the Tm came to 56.5 °C.

Consider GATCGAGACGTCGATC ((((((....)))))), for which the folding enthalpy in series [1] is -37.3 kcal/mol. Moreover, the Tm in series [2] came to 57.2 °C.

Regarding GACTAGCGAAAGCTGGTC (((.(((....))).))), the folding enthalpy in series [1] was -34.1 kcal/mol. Moreover, the Tm in series [2] was 61 °C.

Regarding GATCCGATACGGATC ((((((...)))))), in series [1], the folding enthalpy was -32.7 kcal/mol. Moreover, the Tm in series [2] came to 59.6 °C.

On to GATCGTTCACACGATC ((((((....)))))), for which the folding enthalpy in series [1] was -40.3 kcal/mol. Besides, the Tm in series [2] came out at 54.5 °C.

For GGTTAGGCGAAAGCCACC (((..(((....)))))), the folding enthalpy in series [1] was -12.5 kcal/mol. In addition, the Tm in series [2] is 42.9 °C.

With GATCTTAGGGAAGATC ((((((....)))))), the folding enthalpy in series [1] was -26.3 kcal/mol. Also, in series [2], the Tm worked out at 41.5 °C.

As to GTGGGCGGAAACGCCTGC (..((((....))))..), the folding enthalpy in series [1] was -13.2 kcal/mol. In addition, the Tm in series [2] worked out at 47 °C.

Take GCGTAGGCGAAAGCCCGC (((..(((....)))))): the folding enthalpy in series [1] is -19.7 kcal/mol. In series [2], the Tm was 61.9 °C.

Regarding GCGGCTCCCCGC ((((....)))), the folding enthalpy in series [1] is -22.1 kcal/mol. Besides, the Tm in series [2] was determined as 54.8 °C.

For the sequence GATCATCGAAATGATC ((((((....)))))), the folding enthalpy in series [1] was -29 kcal/mol. The Tm in series [2] turned out to be 44.2 °C.

Regarding GGGTTTCGAAAGAACCCC (((.(((....))).))), the folding enthalpy in series [1] is -26.1 kcal/mol. Besides, in series [2], the Tm is 51.3 °C.

Regarding GCTGGGCGAAAGCGGAGC (((..((....))..))), in series [1], the folding enthalpy is -17.2 kcal/mol. Besides, the Tm in series [2] worked out at 44.1 °C.

Consider GCGCCCCGAAAGGGTCGC (((.(((....))).))), for which the folding enthalpy in series [1] is -45.8 kcal/mol. The Tm in series [2] stood at 68 °C.

For GTCGAGGGAAACTTCGAC (((((.(....).))))), the folding enthalpy in series [1] is -42.6 kcal/mol. Also, the Tm in series [2] came to 49.6 °C.

GTGCGGGGAAACTCGCAC (((((.(....).))))): the folding enthalpy in series [1] is -40.1 kcal/mol. For the same sequence, the Tm in series [2] amounted to 61.2 °C.

As for GATCGACCCTTCGATC ((((((....)))))), the folding enthalpy in series [1] was -45.1 kcal/mol. In series [2], the Tm stood at 53.4 °C.

Take GTGTTCCGAAAGGACAC (((.(((....)))))): the folding enthalpy in series [1] is -32.8 kcal/mol. Further, in series [2], the Tm is 53.8 °C.

GACCCCGAAAGGGAGTC ((((((....))).))): the folding enthalpy in series [1] is -23 kcal/mol. Also, the Tm in series [2] was determined as 56.5 °C.

Turning to GCGTACGGAAACACACGC ((((..(....)..)))), the folding enthalpy in series [1] is -28.7 kcal/mol. Further, the Tm in series [2] amounted to 38.8 °C.

In the case of GTGCCACGAAAGTGCCAC (((.(((....))).))), the folding enthalpy in series [1] is -20.5 kcal/mol. In addition, in series [2], the Tm was determined as 47.6 °C.

On to GCGAGGAAACTCGC (((((....))))), for which the folding enthalpy in series [1] is -32.6 kcal/mol. Moreover, in series [2], the Tm was 66.4 °C.

Regarding GGGGATGGAAACATTCCC (((.(((....))).))), the folding enthalpy in series [1] was -40.9 kcal/mol. Also, in series [2], the Tm amounted to 51.6 °C.

As for GCCCAGCGAAAGCAGAGC ((.(.((....)).).)), the folding enthalpy in series [1] is -10.9 kcal/mol. Besides, the Tm in series [2] came to 41.2 °C.

As to GCAGAGGAAACTCTGC ((((((....)))))), the folding enthalpy in series [1] was -35.2 kcal/mol. The Tm in series [2] stood at 65.8 °C.

As to GATCATGACGATGATC ((((((....)))))), in series [1], the folding enthalpy was -40.3 kcal/mol. Moreover, the Tm in series [2] was 50.8 °C.

GATCTGTAGTCAGATC ((((((....)))))): in series [1], the folding enthalpy is -35.5 kcal/mol. In series [2], the Tm worked out at 49.1 °C.

Regarding GTTACCGGAAACGGTAGC (.(((((....))))).), in series [1], the folding enthalpy was -18.9 kcal/mol. The Tm in series [2] amounted to 50.4 °C.

Turning to GCCATTGGAAACAGTGGC ((((.((....)).)))), in series [1], the folding enthalpy was -45.3 kcal/mol. For the same sequence, the Tm in series [2] worked out at 50.7 °C.

In the case of GATCTTCAAAAAGATC ((((((....)))))), the folding enthalpy in series [1] is -27.3 kcal/mol. For the same sequence, the Tm in series [2] was 40.4 °C.

Regarding GCTTTGCGAAAGCATAGC (((.(((....))).))), the folding enthalpy in series [1] is -47.2 kcal/mol. Further, the Tm in series [2] amounted to 53.2 °C.

GTCACCGAAAGGTGGGAC ((((((....)))..))): in series [1], the folding enthalpy was -9.56 kcal/mol. Further, the Tm in series [2] is 39 °C.

As to GCCCGCGAAAGCGCCGGC ((((((....)))..))), in series [1], the folding enthalpy was -17.5 kcal/mol. Besides, the Tm in series [2] turned out to be 52.3 °C.

As to GCGGATACGAAAGTACGC (((..(((....)))))), in series [1], the folding enthalpy is -27 kcal/mol. In addition, the Tm in series [2] amounted to 49.4 °C.

Turning to GATCTCGCCTGAGATC ((((((....)))))), in series [1], the folding enthalpy is -36.8 kcal/mol. The Tm in series [2] stood at 54 °C.

Consider GTATCGAAAGATAC (((((....))))), for which, in series [1], the folding enthalpy is -25.1 kcal/mol. Moreover, the Tm in series [2] was determined as 52.7 °C.

With GGGTCCGAAAGGATGCCC ((((((....)))..))), in series [1], the folding enthalpy was -24.3 kcal/mol. For the same sequence, the Tm in series [2] worked out at 45.5 °C.

GCGTACGGAAACGTACAC (.(((((....))))).): the folding enthalpy in series [1] is -15.1 kcal/mol. The Tm in series [2] was determined as 42.8 °C.

For GACCACGAAAGTGTGTC ((((((....))).))), the folding enthalpy in series [1] was -27.3 kcal/mol. In addition, in series [2], the Tm was determined as 52.9 °C.

Consider GAGCCCGGAAACAGGCTC (((((.(....).))))), for which the folding enthalpy in series [1] was -39.4 kcal/mol. Besides, in series [2], the Tm is 51.5 °C.

For GTTTTAGGAAACTGAAAC ((((.((....)).)))), the folding enthalpy in series [1] was -22.1 kcal/mol. Also, the Tm in series [2] is 35.2 °C.

Consider GGTATCGGAAACGATGCC ((.((((....)))).)), for which, in series [1], the folding enthalpy was -37.9 kcal/mol. The Tm in series [2] was found to be 54.6 °C.

CGGACCGGAAACGGACCG (((.(((....))).))): the folding enthalpy in series [1] is -41.5 kcal/mol. Besides, the Tm in series [2] amounted to 58.6 °C.

As to GAGAACGCGAAAGCGCTC (((..(((....)))))), in series [1], the folding enthalpy was -12.2 kcal/mol. Moreover, the Tm in series [2] is 39 °C.

Turning to TCGAGGAAACTCGA (((((....))))), the folding enthalpy in series [1] is -18.8 kcal/mol. Further, the Tm in series [2] came to 48 °C.

GAAAGAGCGAAAGCTTTC (((..(((....)))))): the folding enthalpy in series [1] is -13.8 kcal/mol. Also, the Tm in series [2] stood at 32.5 °C.

The values are drawn from the array DNA melting data of Ke et al. (doi:10.1101/2024.01.08.574731).
